Results on four compounds are retold here after ChEMBL document CHEMBL1158804, “Lupane triterpenoids from Maytenus species” (J Nat Prod, 2005).

SMILES strings stand for the structures. In brackets after ≈: the same amount, converted by molar mass. Activity calls are given as the source filed them. The rule behind the calls is not given here.

In assay [1] the test system is HeLa. As to the kind of experiment: Cytotoxicity against human HeLa cells after 48 hrs by MTT assay. Type of assay: functional, cell-based. The method in brief: (§1)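 Monolayers are cultured in DMEM with 5% fetal calf serum and 1% penicillin-streptomycin at 37 °C, 5% CO2 and 90% humidity. Exponentially growing cells (2 × 10^4 cells/well) are exposed to a range of compound concentrations for 48 h at 37 °C. Viability is read by colorimetric MTT reduction.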

In assay [2] the test system is Vero. As to the kind of experiment: Cytotoxicity against african green monkey Vero cells after 48 hrs by MTT assay. The format is cell-based. As to conditions: Chlorocebus sabaeus. The method in brief: as §1
Assay [3] relates to Bacillus cereus. As to the kind of experiment: Antibacterial activity against Bacillus cereus CECT 496 by broth microdilution method. Type of assay: functional. The method in brief:
(§2)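 Compounds are dissolved in DMSO. The minimal inhibitory concentration is estimated by broth microdilution.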

Assay [4] deals with Bacillus subtilis. The experiment in a line: Antibacterial activity against Bacillus subtilis CECT 39 by broth microdilution method. Type of assay: functional. The method in brief: as §2
For assay [5], the system named is HEp-2. As to the kind of experiment: Cytotoxicity against human Hep2 cells after 48 hrs by MTT assay. Particulars: HEp-2, 48 h. Type of assay: functional, cell-based. The method in brief:
as §1

The subject of assay [6] is Bacillus pumilus. As to the kind of experiment: Antibacterial activity against Bacillus pumilus CECT 29 by broth microdilution method. The format is functional. The gist of the method: as §2
In assay [7] the test system is Escherichia coli. The experiment in a line: Antibacterial activity against Escherichia coli CECT 99 up to 40 ug/mL by broth microdilution method. The format is functional, organism-based. The gist of the method: as §2
Assay [8] concerns Proteus mirabilis. The experiment in a line: Antibacterial activity against Proteus mirabilis CECT170 up to 40 ug/mL by broth microdilution method. Type of assay: functional, organism-based. The method in brief:
as §2

Assay [9] concerns Pseudomonas aeruginosa. The experiment in a line: Antibacterial activity against Pseudomonas aeruginosa AK 958 up to 40 ug/mL by broth microdilution method. Type of assay: functional, organism-based. The method in brief:
as §2

Assay [10] concerns Priestia megaterium. As to the kind of experiment: Antibacterial activity against Bacillus megaterium CECT 44 up to 40 ug/mL by broth microdilution method. The format is functional, organism-based. The gist of the method: as §2
For assay [11], the system named is Staphylococcus aureus. The experiment in a line: Antibacterial activity against Staphylococcus aureus ATCC 6538 up to 40 ug/mL by broth microdilution method. The format is functional, organism-based. The method in brief:
as §2

Assay [12] deals with Staphylococcus saprophyticus. As to the kind of experiment: Antibacterial activity against Staphylococcus saprophyticus CECT 235 up to 40 ug/mL by broth microdilution method. Type of assay: functional, organism-based. The method in brief: as §2
Assay [13] has as its system Candida albicans. The experiment in a line: Antifungal activity against Candida albicans UBC1 up to 40 ug/mL by broth microdilution method. The format is functional, organism-based. The gist of the method:
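The yeast is grown on Sabouraud agar at 37 °C. Compounds are dissolved in DMSO, and the minimal inhibitory concentration is estimated by broth microdilution.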

Assay [14] deals with Mycolicibacterium smegmatis. The experiment in a line: Antibacterial activity against Mycobacterium smegmatis CECT 3032 up to 40 ug/mL by broth microdilution method. Type of assay: functional, organism-based. The gist of the method:
as §2

In assay [15] the test system is Bacillus subtilis. The experiment in a line: Antibacterial activity against Bacillus subtilis CECT 39 up to 40 ug/mL by broth microdilution method. The format is functional, organism-based. The gist of the method:
as §2

The subject of assay [16] is Bacillus cereus. As to the kind of experiment: Antibacterial activity against Bacillus cereus CECT 496 up to 40 ug/mL by broth microdilution method. The format is functional, organism-based. The method in brief: as §2
In assay [17] the test system is Enterococcus faecalis. The experiment in a line: Antibacterial activity against Enterococcus faecalis CECT 795 up to 40 ug/mL by broth microdilution method. Type of assay: functional, organism-based. The method in brief:
as §2

Assay [18] deals with Bacillus pumilus. The experiment in a line: Antibacterial activity against Bacillus pumilus CECT 29 up to 40 ug/mL by broth microdilution method. Type of assay: functional, organism-based. The gist of the method: as §2
Assay [19] concerns Staphylococcus epidermidis. As to the kind of experiment: Antibacterial activity against Staphylococcus epidermidis CECT 232 up to 40 ug/mL by broth microdilution method. Type of assay: functional, organism-based. The method in brief:
as §2

In assay [20] the test system is Salmonella. The experiment in a line: Antibacterial activity against Salmonella sp. CECT 456 up to 40 ug/mL by broth microdilution method. The format is functional, organism-based. The gist of the method:
as §2

For `C=C(C)[C@@H]1CC[C@]2(C(=O)O)CC[C@]3(C)[C@@H](CC[C@@H]4[C@@]5(C)CCC(=O)C(C)(C)[C@@H]5[C@H](O)C[C@]43C)[C@@H]12`, the concentration for half-maximal inhibition (IC50) in assay [1], in assay [2] and in assay [5] was more than 10 µg/mL each time. Besides, the minimal inhibitory concentration (MIC) was 25 µg/mL (≈ 53.1 µM) in [3], 35 µg/mL (≈ 74.4 µM) in assay [4] and 20 µg/mL (≈ 42.5 µM) in [6].

In the case of `C=C(C)[C@@H]1CC[C@]2(C(=O)O)CC[C@]3(C)[C@H](CC[C@@H]4[C@@]5(C)CC[C@@H](O)C(C)(C)[C@@H]5CC[C@]43C)[C@@H]12` [EPIBETULINIC ACID], the result in [7], in assay [8], in assay [9], in [10], in assay [11] and in [12] was inactive. The result in assay [13], in [14], in assay [15], in [16], in assay [17] and in assay [18] was inactive. For the same compound, the result in [19] and in assay [20] was inactive. Also, the IC50 in assay [1] is 2.1 µg/mL (≈ 4.6 µM); in [2], more than 10 µg/mL; in assay [5], 3.1 µg/mL (≈ 6.79 µM).

For the compound `C=C(CO)[C@@H]1CC[C@]2(CO)CC[C@]3(C)[C@@H](CC[C@@H]4[C@@]5(C)CCC(=O)C(C)(C)[C@@H]5CC[C@]43C)[C@@H]12`, the outcome in [7], in assay [8], in [9], in assay [10], in assay [11] and in assay [12] was inactive. For the same compound, the result in assay [13], in [14], in assay [15], in [16], in assay [17] and in assay [18] was inactive. In addition, the result in assay [19] and in assay [20] was inactive. For the same compound, the 50% inhibitory concentration (IC50) in assay [1] is 4 µg/mL (≈ 8.76 µM); in assay [2], more than 10 µg/mL; in [5] it was 7.1 µg/mL (≈ 15.5 µM).

In the case of `C=C(C)[C@@H]1CC[C@@]2(C)[C@H]1[C@@H]1CC[C@@H]3[C@@]4(C)CCC(=O)C(C)(C)[C@@H]4[C@H](O)C[C@@]3(C)[C@]1(C)C[C@@H]2O` [RESINONE], the outcome in assay [7], in assay [8], in assay [9], in assay [10], in assay [11] and in [12] was inactive. Further, the outcome in assay [13], in assay [14], in assay [15], in [16], in [17] and in assay [18] was inactive. Moreover, the result in assay [19] and in assay [20] was inactive. The 50% inhibitory concentration (IC50) in assay [1], in [2] and in assay [5] was more than 10 µg/mL in each case.
